PfHsp90 yeast 2: growth inhibition of PfHsp90-expressing yeast, primary screen, antimalarial PfHsp90 inhibitor project, S. cerevisiae, BacTiter-Glo luminescence, single point, set 2; BacTiter-Glo ATP, 48 h; yeast lacking PDR1 and PDR3 efflux regulators; inhibition, % at 9.4 µM; actives 0.32% (n = 310,000);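 active means every replicate shows inhibition above about 80%, whatever the replicate mean, limit read from the data; inconclusive means mean inhibition reaches the set limit but some replicate falls short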;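 further: 0% = DMSO neutral controls and 100% = 20 µM radicicol positive controls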
Rtt109 Vps75: inhibitors of C. albicans Rtt109/Vps75 HAT, primary screen, biochemical, ThioGlo CoA-SH fluorescence, plate reader; Histone acetyltransferase RTT109 (Candida albicans (strain SC5314 / ATCC MYA-2876)), …; purified Rtt109/Vps75, 4 h; inhibition, % at 34.9 µM; actives 0.16% (n = 330,000);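 active means inhibition of at least 50% in every replicate; inconclusive means best replicate reaches 50% inhibition but some replicates fall short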
Target sequence (Q5AAJ8 whole entry, looked up): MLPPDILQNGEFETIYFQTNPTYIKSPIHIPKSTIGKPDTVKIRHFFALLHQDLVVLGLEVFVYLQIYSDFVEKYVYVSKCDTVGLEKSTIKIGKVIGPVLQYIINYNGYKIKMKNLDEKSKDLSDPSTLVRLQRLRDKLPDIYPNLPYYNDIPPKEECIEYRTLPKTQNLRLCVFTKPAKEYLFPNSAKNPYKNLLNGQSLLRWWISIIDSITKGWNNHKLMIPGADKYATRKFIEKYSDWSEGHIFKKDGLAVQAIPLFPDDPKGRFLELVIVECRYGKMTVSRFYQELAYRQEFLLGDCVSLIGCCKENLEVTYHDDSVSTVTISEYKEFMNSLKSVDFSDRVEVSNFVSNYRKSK
Arr AP2 block: inhibitors of beta-arrestin/AP2 binding, primary screen, biochemical, GPCR trafficking, flow cytometry. beta-arrestin 1 C-terminal peptide binding to AP2 beta2-adaptin appendage (human). actives 0.31% (n = 340,000). FITC-arrestin peptide / GST-AP2 beads; AP2 beta2 appendage carries R879A mutation. inhibition, % at 10 µM;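 active means inhibition above a set limit, near 3 SD of compounds lacking own fluorescence, cut at about 54% in these data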;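 further: plate controls were DMSO wells for no effect and 5 µM unlabelled arrestin peptide for full effect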
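System: GST-AP2 R879A glutathione beads; medium: PBS, Tween 20 0.05%, BSA 0.1%; reagent: fluorescein-tagged arrestin peptide at 50 nM final; schedule: pre-incubation 12 min, peptide binding 1 h, room temperature; detection: flow cytometry, FL1 (488/535 nm); read-out: inhibition as reduced fluorescein signal on beads, percent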
PAX8 reporter: inhibitors of PAX8-driven TPO luciferase reporter, primary screen, RMG-I cells, single concentration; SteadyGlo, 24 h; inhibition, % at 12.6 µM; actives 1.2% (n = 360,000); AID 652154, 2013;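 active means mean replicate inhibition at least 60% with every replicate also reaching 60%; inconclusive means only one of the two criteria is met; inactive means mean below 60% and not all replicates reaching 60%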;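 further: luciferase light reporting Pax8 driven TPO promoter activity; plate controls were median of neutral control wells for no effect and mitoxantrone controls for full effect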
N-glyco inh: increase of ERlucT glycosylation luciferase signal, primary screen, N-linked glycosylation inhibitor project, D54 ERlucT cells, luminescence, set 2 | AID 588692, 2011 | D54 ERlucT glycosylation luciferase reporter, 24 h; percent of 100 nM tunicamycin response | actives 0.23% (n = 360,000) | reporter increase, % at 12.5 µM;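 active means mean luciferase reporter signal, scaled so untreated is 0 and the glycosylation-blocking control 100, at or above a set limit in every replicate; inconclusive means mean reaches the limit but not every replicate does; inactive means mean below the limit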;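 further: luciferase carries N-glycosylation sites so blocking glycosylation raises the light; 0% = median of neutral control wells and 100% = median of 100 nM tunicamycin wells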
HIV Env fusion: inhibitors of HIV-1 Env-driven cell-cell fusion, primary screen, HeLa-JRFL effector, CEM21 target cells, luciferase; actives 1.1% (n = 360,000); inhibition, % at 12.3 µM;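 active means mean replicate inhibition score of at least 50 and every replicate individually at or above 50; inconclusive means only one of the two criteria met; inactive means mean below 50 and not all replicates reaching 50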;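 further: 0% = plate neutral controls and 100% = maraviroc near 300 nM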
* = called active by the depositor; i = inactive; ? = inconclusive; . = no result given; ! = repeats disagree; [ ] = dose if it differs, or a comment. The list is not random: actives were taken first. Their share in the collection is about 2.3%.

SMILES	PfHsp90 yeast 2	Rtt109 Vps75	Arr AP2 block	PAX8 reporter	N-glyco inh	HIV Env fusion
CCOC(=O)[C@]12Cc3ccc(C)cc3[C@H]1N(C1CCCCC1)C(=O)c1ccccc12	.	.	.	82*	.	16
CCOC(=O)[C@]12Cc3cc(C)ccc3[C@H]1N(CCC(=O)OC)C(=O)c1ccccc12	.	.	.	17	.	8
OCCNc1c2c(nc3ccccc13)CCCC2	-14	-3	2	.	-1	.
C=C1C(=O)O[C@@H]2C[C@@H](C)[C@@H]3C=CC(=O)[C@@]3(C)[C@@H](OC(=O)CC(=O)O[C@H]3[C@@H]4C(=C)C(=O)O[C@@H]4C[C@@H](C)[C@@H]4C=CC(=O)[C@]43C)[C@H]12	6	3	-1	109*	-21	109*
COc1ccc(-c2ccc([C@@H]3[C@@H](CO)N4CCCCN(C(=O)Cc5ccncc5)C[C@H]34)cc2)cc1	.	.	.	12	.	.
Cc1ccc(-c2nc(N(C)C3CCN(C)CC3)c3ccccc3n2)cc1	7	?	15	.	49*	.
O=C1C(=O)c2ccccc2-c2ccccc21	?	1	1	?	-23	91*
Cc1cccc(N2C(=O)NC(=O)/C(=C\C=C\c3ccco3)C2=O)c1	6	1	24	8	42*	i
CCCCCCn1c(=O)c(C(=O)Nc2ncccc2C)c(O)c2ccccc21	12	12	8	13	1	83*
COc1ccc2c(c1OC)CN1CCc3cc4c(cc3[C@H]1C2)OCO4	-6	2	-2	.	0	.
CCCOC(=O)c1ccc(-[n+]2c(-c3ccccc3)cc(-c3ccccc3)cc2-c2ccccc2)cc1	5	11	22	88*	22	-14
Oc1ccc(O)c2c1C1(Cl)C(Cl)=C(Cl)C2(Cl)C1(Cl)Cl	107*	-1	8	10	0	39
O=C(Cc1ccccc1)N1C[C@H]2[C@@H](c3ccccc31)[C@H](CO)N2Cc1ccccc1	.	.	.	19	.	.
CN(C)c1ccc(/C=C/C=C2/C(=O)NC(=O)N(c3ccccc3)C2=O)cc1	27	11	7	32	1	-210
O=C(Cc1cccnc1)N1CCCCN2[C@@H](CO)[C@@H](c3ccc(C#CC4CC4)cc3)[C@@H]2C1	.	.	.	3	.	.
Cc1cc([N+](=O)[O-])c2ccccc2[n+]1[O-]	108*	6	11	.	-19	.
Nc1ccccc1-[n+]1c(-c2ccccc2)cc(-c2ccccc2)cc1-c1ccccc1	-19	19	3	?	4	-17
O=c1oc2ccccc2c(O)c1C(c1ccc([N+](=O)[O-])cc1)c1c(O)c2ccccc2oc1=O	-34	68*	-3	13	3	-3
C[n+]1c2ccccc2nc2ccc(NCCO)cc21	21	2	26	-38	4	57*
O=[N+]([O-])c1ccc(N(CCO)CCO)c2c1no[n+]2[O-]	.	.	.	109*	-3	i
COC(=O)[C@@H]1[C@@H](CO)[C@@H]2Cn3c(cccc3=O)[C@H]1N2Cc1nccs1	.	.	.	-10	.	-7[16.7 µM]
O=C1NC(=O)N(Cc2ccccc2)C(=O)/C1=C\C=C\c1ccco1	1	-6	7	13	?	-340
C/C=C/c1ccc(C2[C@@H]3CN(C(=O)c4cnccn4)C[C@H]2N3)cc1 (stereo not given in full)	.	.	.	9	.	.
COc1cccc(-c2ccc([C@@H]3[C@@H](CO)N4CCCCN(C(=O)Cc5ccncc5)C[C@H]34)cc2)c1	.	.	.	-16	.	.
O=C1NC(=O)N(c2ccccc2)C(=O)/C1=C/C=C/c1ccco1	-1	-2	-15	-24	29*	-75
O=C(O)[C@@H]1[C@@H](CO)[C@@H]2Cn3c(ccc(-c4ccncc4)c3=O)[C@H]1N2C(=O)C1CC1	.	.	.	2	.	?
COC(=O)[C@@H]1[C@@H](CO)[C@@H]2Cn3c(ccc(-c4ccccc4F)c3=O)[C@H]1N2Cc1ccncc1	.	.	.	-8	.	.

Screening data (PubChem)
